Experimental data reported in ChEMBL document CHEMBL1949632, “Discovery of potent and liver-selective stearoyl-CoA desaturase (SCD) inhibitors in an acyclic linker series” (Bioorg Med Chem Lett, 2012).

Legend:
Acyl-CoA desaturase 1 [1] = target: T1, Acyl-CoA desaturase 1 (Rattus norvegicus, UniProt P07308); assay: Inhibition of rat liver microsome SCD1
T1 sequence (P07308 whole entry): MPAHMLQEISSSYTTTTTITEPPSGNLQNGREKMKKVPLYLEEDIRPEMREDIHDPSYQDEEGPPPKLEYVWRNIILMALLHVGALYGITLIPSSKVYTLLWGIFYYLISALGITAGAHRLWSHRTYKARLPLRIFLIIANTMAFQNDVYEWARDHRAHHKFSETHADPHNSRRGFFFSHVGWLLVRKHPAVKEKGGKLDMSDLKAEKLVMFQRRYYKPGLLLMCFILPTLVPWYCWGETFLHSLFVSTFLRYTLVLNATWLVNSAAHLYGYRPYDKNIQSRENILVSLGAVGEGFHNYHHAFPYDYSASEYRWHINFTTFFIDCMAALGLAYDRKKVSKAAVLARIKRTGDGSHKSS
Method in brief: (§1)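 IC50s are the average of at least two independent titrations.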

Stearoyl-CoA desaturase [2] = target: T2, Stearoyl-CoA desaturase (Homo sapiens, UniProt O00767); assay: Inhibition of SCD1 in OATP-deficient human HepG2 cells by whole cell assay; assay type: cell-based
T2 sequence (O00767 whole entry): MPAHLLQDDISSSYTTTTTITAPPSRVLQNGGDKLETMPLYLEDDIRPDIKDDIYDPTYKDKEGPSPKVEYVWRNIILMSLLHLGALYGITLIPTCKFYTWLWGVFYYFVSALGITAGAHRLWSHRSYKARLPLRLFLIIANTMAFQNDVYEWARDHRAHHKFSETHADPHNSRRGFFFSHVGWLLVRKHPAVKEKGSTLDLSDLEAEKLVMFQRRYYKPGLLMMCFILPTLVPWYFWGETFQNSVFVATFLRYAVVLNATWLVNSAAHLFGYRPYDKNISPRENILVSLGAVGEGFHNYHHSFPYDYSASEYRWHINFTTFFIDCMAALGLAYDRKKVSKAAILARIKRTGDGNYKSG

Acyl-CoA desaturase 1 [3] = target: T1, Acyl-CoA desaturase 1; assay: Inhibition of SCD1 in rat hepatocytes expressing OATP; assay type: cell-based, Hepatocyte; method in brief: as §1
Mus musculus [4] = assay: Inhibition of SCD1 in mouse liver assessed as reduction in conversion of [14C]stearic acid to [14C]oleic acid at 60 mg/kg, po measured after 3 hrs; assay type: functional
Method in brief: (§2)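 Mouse liver pharmacodynamic model. Mice (n = 5) on high-carbohydrate diet, dosed orally; [1-14C]-stearic acid tracer given intravenously. Liver lipid 14C-oleic/14C-stearic ratio (SCD activity index) and liver drug concentration determined 3 h post dose. % inhibition is relative to vehicle-treated animals.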

[5] = Stability in mouse hepatocytes assessed as compound remaining after 2 hrs; assay type: ADME, cell-based, Hepatocyte; conditions: read-out: Stability
Method in brief: (§3)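 Fresh mouse or rat hepatocytes, 2 million cells/mL in Krebs-Henseleit buffer, incubated at 37 °C for 2 h under 95% O2/5% CO2. Parent compound remaining measured.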

[6] = target: Acyl-CoA desaturase 1 (Mus musculus) (UniProt P13516); assay: Inhibition of SCD1 in mouse SCD1 enzyme assay
[7] = Drug uptake in mouse liver at 10 mg/kg, po after 6 hrs; assay type: ADME, organism-based; set-up: dose 10 mg/kg, route oral; conditions: read-out: Drug uptake
Method in brief: (§4)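 Tissue distribution study. Mice (n = 2) given 10 mg/kg orally; liver, plasma, shaved skin and Harderian gland concentrations measured 6 h post dose.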

[8] = Drug uptake in mouse liver at 60 mg/kg, po measured after 3 hrs; assay type: ADME, organism-based; set-up: dose 60 mg/kg, route oral; conditions: read-out: Drug uptake; method in brief: as §2
Acyl-CoA 6-desaturase = target: T3, Acyl-CoA 6-desaturase (Homo sapiens, UniProt O95864); assay: Inhibition of delta-6 desaturase expressed in HepG2 cells; assay type: cell-based
T3 sequence (O95864 whole entry): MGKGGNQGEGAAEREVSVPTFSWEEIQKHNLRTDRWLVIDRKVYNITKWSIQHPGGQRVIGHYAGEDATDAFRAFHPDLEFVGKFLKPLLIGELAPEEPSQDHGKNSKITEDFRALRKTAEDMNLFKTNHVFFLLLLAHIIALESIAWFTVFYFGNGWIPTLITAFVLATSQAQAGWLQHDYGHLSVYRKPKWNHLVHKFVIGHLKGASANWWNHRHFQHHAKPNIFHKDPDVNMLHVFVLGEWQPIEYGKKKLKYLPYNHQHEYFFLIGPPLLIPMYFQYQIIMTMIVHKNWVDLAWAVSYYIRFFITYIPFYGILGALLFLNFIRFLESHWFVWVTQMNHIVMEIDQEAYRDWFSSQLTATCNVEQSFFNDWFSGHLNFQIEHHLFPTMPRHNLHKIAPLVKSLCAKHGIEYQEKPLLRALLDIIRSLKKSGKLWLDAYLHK

[9] = Stability in rat hepatocytes assessed as compound remaining after 2 hrs; assay type: ADME, cell-based, Hepatocyte; conditions: read-out: Stability; method in brief: as §3
Stearoyl-CoA desaturase [10] = target: T2, Stearoyl-CoA desaturase; assay: Inhibition of human SCD1
[11] = Oral bioavailability in C57BL/6 mouse at 10 mg/kg; assay type: ADME, organism-based, C57BL6; conditions: in vivo
Method in brief: (§5)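 C57BL6 mice dosed orally at 10 mg/kg in 0.5% methocel; plasma PK followed over 0–6 h, giving oral bioavailability (F) and AUC0–6h.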

[12] = AUC (0 to 6 hrs) in C57BL/6 mouse at 10 mg/kg, po; assay type: ADME, organism-based, C57BL6; set-up: time < 6 hr, dose 10 mg/kg, route oral; conditions: plasma; method in brief: as §5
[13] = target: Acyl-CoA (8-3)-desaturase (Homo sapiens, UniProt O60427); assay: Inhibition of delta-5 desaturase expressed in HepG2 cells; assay type: cell-based
Sequence of Acyl-CoA (8-3)-desaturase (O60427 whole entry): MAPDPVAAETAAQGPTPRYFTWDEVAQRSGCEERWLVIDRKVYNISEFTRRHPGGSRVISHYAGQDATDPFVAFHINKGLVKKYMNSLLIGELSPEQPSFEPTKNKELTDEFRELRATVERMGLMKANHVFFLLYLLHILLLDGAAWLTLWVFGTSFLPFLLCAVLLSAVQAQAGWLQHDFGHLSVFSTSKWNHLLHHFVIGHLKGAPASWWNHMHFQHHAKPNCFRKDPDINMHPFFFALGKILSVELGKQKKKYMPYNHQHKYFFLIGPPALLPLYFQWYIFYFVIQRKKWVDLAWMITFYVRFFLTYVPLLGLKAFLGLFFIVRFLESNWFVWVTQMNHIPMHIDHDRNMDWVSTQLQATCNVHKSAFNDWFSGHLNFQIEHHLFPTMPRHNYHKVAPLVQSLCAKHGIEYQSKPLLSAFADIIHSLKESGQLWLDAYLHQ

[14] = Drug uptake in mouse plasma at 10 mg/kg, po after 6 hrs; assay type: ADME, organism-based; set-up: dose 10 mg/kg, route oral; method in brief: as §4
Mus musculus [15] = assay: Inhibition of SCD1 in mouse liver assessed as reduction in conversion of [14C]stearic acid to [14C]oleic acid after at 10 mg/kg, po after 3 hrs; assay type: functional; method in brief: as §2
[16] = Drug uptake in mouse liver at 2 mg/kg, po measured after 3 hrs; assay type: ADME, organism-based; set-up: dose 2 mg/kg, route oral; conditions: read-out: Drug uptake; method in brief: as §2
[17] = Drug uptake in mouse harderian glands at 10 mg/kg, po after 6 hrs; assay type: ADME, organism-based, Harderian gland; set-up: dose 10 mg/kg, route oral; conditions: read-out: Drug uptake; method in brief: as §4
[18] = Drug uptake in mouse liver at 10 mg/kg, po after 3 hrs; assay type: ADME, organism-based; set-up: dose 10 mg/kg, route oral; conditions: read-out: Drug uptake; method in brief: as §2
[19] = Drug uptake in mouse shaved skin at 10 mg/kg, po after 6 hrs; assay type: ADME, organism-based, Zone of skin; set-up: dose 10 mg/kg, route oral; conditions: read-out: Drug uptake; method in brief: as §4
Mus musculus [20] = assay: Inhibition of SCD1 in mouse liver assessed as reduction in conversion of [14C]stearic acid to [14C]oleic acid at 2 mg/kg, po measured after 3 hrs; assay type: functional; method in brief: as §2
[21] = Drug uptake in mouse liver at 0.4 mg/kg, po after 3 hrs; assay type: ADME, organism-based; set-up: dose 0.4 mg/kg, route oral; conditions: read-out: Drug uptake; method in brief: as §2
Mus musculus [22] = assay: Inhibition of SCD1 in mouse liver assessed as reduction in conversion of [14C]stearic acid to [14C]oleic acid after at 0.4 mg/kg, po after 3 hrs; assay type: functional; method in brief: as §2

Row | Structure (SMILES) | IC50 (Acyl-CoA desaturase 1 [1]) [nM] | IC50 (Stearoyl-CoA desaturase [2]) [nM] | IC50 (Acyl-CoA desaturase 1 [3]) [nM] | concentration at 6 h [7] [nM] | concentration at 6 h [14] [nM] | concentration at 3 h [16] [nM] | concentration at 6 h [17] [nM] | concentration at 6 h [19] [nM] | inhibition in vivo at 2 mg/kg (Mus musculus [20]) [%] | also measured
1 | O=C(O)Cn1nnc(-c2cnc(OCCCOc3cc(OC(F)(F)F)ccc3Br)s2)n1 | 2 | 969 | 91 | 13700 | 770 | 4200 | 1850 | 300 | 81 | inhibition in vivo at 10 mg/kg (Mus musculus [15]): 91%; concentration at 3 h [18]: 18300 nM
2 | O=C(O)Cn1nnc(-c2cc(N3CCC(Oc4cc(F)ccc4Br)CC3)no2)n1 [MK-8245] |  |  |  | 2700 | 30 | 4900 | 130 | 70 | 89 | concentration at 3 h [21]: 1600 nM; inhibition in vivo at 0.4 mg/kg (Mus musculus [22]): 49%
3 | O=C(O)Cn1nnc(-c2nnc(OCCCOc3cc(F)ccc3Br)s2)n1 | 26 | > 60000 |  |  |  |  |  |  |  | 
4 | Cc1nc(OCCCOc2cc(F)ccc2Br)sc1-c1nnn(CC(=O)O)n1 | 22 | 20500 | 945 |  |  |  |  |  |  | 

Further lines, with some results ahead:

Row | IC50 (Acyl-CoA desaturase 1 [1]) [nM] | IC50 (Stearoyl-CoA desaturase [2]) [nM] | IC50 (Acyl-CoA desaturase 1 [3]) [nM] | concentration at 6 h [7] [nM] | concentration at 6 h [14] [nM] | concentration at 3 h [16] [nM] | concentration at 6 h [17] [nM] | concentration at 6 h [19] [nM] | Structure (SMILES) | inhibition in vivo at 2 mg/kg (Mus musculus [20]) [%] | also measured
5 | 248 | > 40000 |  |  |  |  |  |  | O=C(O)Cn1nnc(-c2cc(OCCCCOc3cc(F)ccc3Br)no2)n1 |  | 
6 | 13 | 7740 | 213 | 230 |  |  |  |  | O=C(O)Cn1nnc(-c2cc(OCCCOc3cc(F)ccc3Br)no2)n1 |  | inhibition in vivo at 60 mg/kg (Mus musculus [4]): 85%; remaining at 2 h [5]: 75%; IC50 [6]: 10 nM; concentration at 3 h [8]: 7800 nM; IC50 (Acyl-CoA 6-desaturase): > 20000 nM; remaining at 2 h [9]: 55%; IC50 (Stearoyl-CoA desaturase [10]): 41 nM; bioavailability [11]: 10%; AUC(0-t) at 6 h [12]: 1 µM·h; IC50 [13]: > 20000 nM
7 | 305 | > 100000 |  |  |  |  |  |  | O=C(O)Cn1nnc(-c2cc(OCCOCc3cc(F)ccc3Br)no2)n1 |  | 
8 | 5 | 3870 | 176 | 8070 | 1080 | 7600 | 590 | 240 | O=C(O)Cn1nnc(-c2cnc(OCCCOc3cc(F)ccc3Br)s2)n1 | 49 | inhibition in vivo at 10 mg/kg (Mus musculus [15]): 79%; concentration at 3 h [18]: 28600 nM; remaining at 2 h [9]: 94%; bioavailability [11]: 32%; AUC(0-t) at 6 h [12]: 11.4 µM·h
9 | 226 | > 40000 |  |  |  |  |  |  | O=C(O)Cn1nnc(-c2cc(OCCOc3cc(F)ccc3Br)no2)n1 |  | 
